Consider 72 compounds from ChEMBL document CHEMBL1127039, “Nonpeptide angiotensin II antagonists derived from 4H-1,2,4-triazoles and 3H-imidazo[1,2-b][1,2,4]triazoles” (J Med Chem, 1993).

Each structure is given as a SMILES string.

For the experiment, the target named is T1, Type-1 angiotensin II receptor (Oryctolagus cuniculus, UniProt P34976).
T1 sequence (P34976 whole entry): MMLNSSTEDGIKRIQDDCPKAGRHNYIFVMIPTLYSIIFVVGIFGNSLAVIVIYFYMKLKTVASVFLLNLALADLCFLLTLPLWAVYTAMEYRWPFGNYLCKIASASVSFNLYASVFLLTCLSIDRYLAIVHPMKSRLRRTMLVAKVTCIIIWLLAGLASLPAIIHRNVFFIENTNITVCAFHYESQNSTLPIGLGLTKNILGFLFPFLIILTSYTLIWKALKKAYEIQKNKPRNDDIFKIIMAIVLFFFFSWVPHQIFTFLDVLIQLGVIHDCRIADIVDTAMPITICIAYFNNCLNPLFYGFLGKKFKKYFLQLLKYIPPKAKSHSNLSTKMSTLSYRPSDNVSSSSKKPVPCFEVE
The experiment in a line: Displacement of [125I]-Sar1-Ile8-A II at the rabbit aorta angiotensin II receptor, type 1. It is filed as tissue-based. Put shortly:
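Rabbit aorta membranes in 50 mM Tris-HCl pH 7.4, 5 mM MgCl2, 0.2 mg/mL bacitracin; 0.2% BSA only in original version. Nonspecific binding with 1 μM unlabeled Sar1Ile8-AII. Filtration, gamma counting. Duplicate tubes, five concentrations; IC50 from nonlinear regression of displacement curves, sometimes averaged over separate assays.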
A general note: Loss of bound radioactivity is the signal in a displacement assay; it reports binding, not function.
Usually IC50 stands for the concentration needed to halve the response being measured. `CCCCc1nnc(S(C)(=O)=O)n1Cc1ccc(-c2ccccc2-c2nn[nH]n2)cc1`: the half-inhibitory concentration (IC50) is 0.4 µM.

As for `CCCCc1nn2cc(CC)nc2n1Cc1ccc(-c2ccccc2-c2nn[nH]n2)cc1`, the IC50 turned out to be 0.055 µM.

Take `CCCCc1nnc(SCc2ccc3ccccc3c2)n1Cc1ccc(NC(=O)c2ccccc2C(=O)O)cc1`: the IC50 turned out to be 0.049 µM.

`CCCCc1nnc(SCc2cccc(OC)c2)n1Cc1ccc(-c2ccccc2-c2nn[nH]n2)cc1` had an IC50 of 0.094 µM.

Take `CCCSc1nnc(C(F)(F)F)n1Cc1ccc(NC(=O)c2ccccc2C(=O)O)cc1`: the 50% inhibitory concentration (IC50) worked out at 2.1 µM.

As to `CCCCc1nc2ccccc2n1Cc1ccc(-c2ccccc2-c2nn[nH]n2)cc1`, the IC50 was determined as 0.096 µM.

`CCCCc1nnc(SCc2cccc(Cl)c2)n1Cc1ccc(NC(=O)c2ccccc2C(=O)O)cc1` displayed a half-maximal inhibitory concentration (IC50) of 0.026 µM.

`CCCCc1nnc(SCc2cccc(OC)c2)n1Cc1ccc(NC(=O)c2ccccc2C(=O)O)cc1` registered an IC50 of 0.021 µM.

As for `CCCCc1nnc([S+]([O-])Cc2ccc(OC)cc2)n1Cc1ccc(-c2ccccc2-c2nnn[nH]2)cc1` (configuration not stated), the 50% inhibitory concentration (IC50) amounted to 0.05 µM.

`CCCCc1nnc([S+]([O-])Cc2ccc(OC)cc2)n1Cc1ccc(NC(=O)c2ccccc2-c2nn[nH]n2)cc1` (configuration not stated) came in with an IC50 of 0.028 µM.

In turn, `CCCSc1nnc(CSc2ccccc2)n1Cc1ccc(NC(=O)c2ccccc2C(=O)O)cc1` yielded an IC50 of 1.2 µM.

`CCCCc1nnc(OCc2ccccc2)n1Cc1ccc(-c2ccccc2-c2nn[nH]n2)cc1` gave a half-maximal inhibitory concentration (IC50) of 0.37 µM.

`CCCCc1nnc(SCCc2ccccc2)n1Cc1ccc(-c2ccccc2-c2nnn[nH]2)cc1` showed an IC50 of 0.035 µM.

Compound `CCCCc1nnc(SCc2ccc(C(=O)OC)cc2)n1Cc1ccc(-c2ccccc2-c2nn[nH]n2)cc1` showed a half-maximal inhibitory concentration (IC50) of 0.12 µM.

In turn, `CCCCc1nnc(-c2ccco2)n1Cc1ccc(NC(=O)c2ccccc2C(=O)O)cc1` registered a 50% inhibitory concentration (IC50) of 1 µM.

`CCCCCc1nnc(SCc2ccc(Cl)cc2)n1Cc1ccc(-c2ccccc2-c2nn[nH]n2)cc1` gave an IC50 of 0.094 µM.

The compound `CCCCc1nnc(SCc2ccc(OC)cc2)n1Cc1ccc(-c2ccccc2-c2nnn[nH]2)cc1` yielded an IC50 of 0.031 µM.

For `CCSc1nnc(-c2ccccc2)n1Cc1ccc(NC(=O)c2ccccc2C(=O)O)cc1`, the half-inhibitory concentration (IC50) came to 1.9 µM.

Compound `CCCCc1nnc(SCc2ccc(C(F)(F)F)cc2)n1Cc1ccc(NC(=O)c2ccccc2C(=O)O)cc1` registered an IC50 of 0.042 µM.

In turn, `CCCCc1nnc(Sc2ccccc2)n1Cc1ccc(-c2ccccc2-c2nn[nH]n2)cc1` displayed a concentration for half-maximal inhibition (IC50) of 0.1 µM.

The compound `CCCCc1nnc(SCc2cccc(C(=O)O)c2)n1Cc1ccc(NC(=O)c2ccccc2C(=O)O)cc1` had an IC50 of 0.015 µM.

Turning to `CCCc1nnc(SCc2ccc(Cl)cc2)n1Cc1ccc(-c2ccccc2-c2nn[nH]n2)cc1`, the IC50 worked out at 0.098 µM.

As to `CCCCc1nn2c(-c3ccccc3)cnc2n1Cc1ccc(-c2ccccc2-c2nn[nH]n2)cc1`, the IC50 stood at 0.22 µM.

Turning to `CCCCc1nnc(SCc2ccccc2C)n1Cc1ccc(-c2ccccc2-c2nn[nH]n2)cc1`, the half-maximal inhibitory concentration (IC50) amounted to 0.017 µM.

For the compound `CCCc1nnc(SCc2ccccc2)n1Cc1ccc(NC(=O)c2ccccc2C(=O)O)cc1`, the IC50 was 0.12 µM.

As for `CCSc1nnc(COC)n1Cc1ccc(NC(=O)c2ccccc2C(=O)O)cc1`, the half-maximal inhibitory concentration (IC50) was determined as 5.2 µM.

As to `CCSc1nnc(C(F)(F)F)n1Cc1ccc(NC(=O)c2ccccc2C(=O)O)cc1`, the IC50 was 4.8 µM.

As for `CCCCc1nnc(S)n1Cc1ccc(-c2ccccc2C(=O)O)cc1`, the half-inhibitory concentration (IC50) amounted to 0.86 µM.

Consider `CCCSc1nnc(CCCc2ccccc2)n1Cc1ccc(NC(=O)c2ccccc2C(=O)O)cc1`, for which the IC50 is 0.32 µM.

`CCCCc1nnc(SCc2ccccc2[N+](=O)[O-])n1Cc1ccc(-c2ccccc2-c2nnn[nH]2)cc1` had an IC50 of 0.13 µM.

Consider `CCCSc1nnc(Cc2ccccc2)n1Cc1ccc(NC(=O)c2ccccc2C(=O)O)cc1`, for which the half-inhibitory concentration (IC50) is 0.38 µM.

In the case of `CCCCc1nnc(SCc2cccc(C(=O)OC)c2)n1Cc1ccc(NC(=O)c2ccccc2C(=O)O)cc1`, the IC50 came out at 0.03 µM.

For the compound `CCCCc1nn2c(-c3ccccc3)c(C)nc2n1Cc1ccc(-c2ccccc2-c2nnn[nH]2)cc1`, the half-inhibitory concentration (IC50) stood at 0.17 µM.

Regarding `CCCCc1nnc(Sc2ccccc2)n1Cc1ccc(NC(=O)c2ccccc2C(=O)O)cc1`, the IC50 was determined as 0.06 µM.

In the case of `CCCCc1nnc(SCc2ccccc2C#N)n1Cc1ccc(NC(=O)c2ccccc2C(=O)O)cc1`, the half-maximal inhibitory concentration (IC50) is 0.06 µM.

Regarding `CCCCc1nnc(OCCc2ccccc2)n1Cc1ccc(-c2ccccc2-c2nnn[nH]2)cc1`, the IC50 was 0.063 µM.

`CCCCc1nnc(SCc2ccc(Cl)cc2)n1Cc1ccc(NC(=O)c2ccccc2C(=O)O)cc1` gave an IC50 of 0.0068 µM.

`CCCCc1nnc(SCC(C)C)n1Cc1ccc(-c2ccccc2-c2nn[nH]n2)cc1`: the IC50 stood at 0.072 µM.

Compound `CCCCc1nnc(SCc2ccccc2C(=O)OC)n1Cc1ccc(NC(=O)c2ccccc2C(=O)O)cc1` gave an IC50 of 0.014 µM.

`CCCCc1nnc(SC(CC)C(=O)OC)n1Cc1ccc(NC(=O)c2ccccc2C(=O)O)cc1` (configuration not stated) had an IC50 of 0.3 µM.

In turn, `CCCSc1nnc(-c2ccccc2)n1Cc1ccc(NC(=O)c2ccccc2C(=O)O)cc1` registered an IC50 of 1.6 µM.

Regarding `CCCCc1nnc(C(=O)N(C)c2ccccc2)n1Cc1ccc(-c2ccccc2-c2nnn[nH]2)cc1`, the IC50 is 0.35 µM.

As for `CCCCc1nn2c(C)c(C)nc2n1Cc1ccc(-c2ccccc2-c2nn[nH]n2)cc1`, the IC50 is 0.0078 µM.

With `CCCCc1nnc([S+]([O-])Cc2ccc([N+](=O)[O-])cc2)n1Cc1ccc(-c2ccccc2-c2nnn[nH]2)cc1` (configuration not stated), the IC50 came to 0.0089 µM.

With `CCCCc1nnc(-c2cccnc2)n1Cc1ccc(NC(=O)c2ccccc2C(=O)O)cc1`, the IC50 was 1.7 µM.

Turning to `CCCCc1nnc(SCC(=O)OC)n1Cc1ccc(NC(=O)c2ccccc2C(=O)O)cc1`, the IC50 was determined as 0.33 µM.

For the compound `CCCCc1nnc(SC(C(=O)OC)c2ccccc2)n1Cc1ccc(NC(=O)c2ccccc2C(=O)O)cc1` (configuration not stated), the half-inhibitory concentration (IC50) amounted to 0.0061 µM.

In turn, `CCCCc1nnc(-c2ccncc2)n1Cc1ccc(NC(=O)c2ccccc2C(=O)O)cc1` displayed an IC50 of 1.4 µM.

`CCCCc1nnc([S+]([O-])Cc2ccc(OC)cc2)n1Cc1ccc(NC(=O)c2ccccc2C(=O)O)cc1` (configuration not stated) returned an IC50 of 0.0074 µM.

Compound `CCSc1nnc(Cc2ccccc2)n1Cc1ccc(NC(=O)c2ccccc2C(=O)O)cc1` returned a concentration for half-maximal inhibition (IC50) of 1 µM.

For the compound `CCCCc1nc(Cl)c(CC(=O)OC)n1Cc1ccc(NC(=O)c2ccccc2C(=O)O)cc1`, the IC50 came out at 0.42 µM.

`CCCCc1nnc(SCCO)n1Cc1ccc(NC(=O)c2ccccc2C(=O)O)cc1` showed a 50% inhibitory concentration (IC50) of 0.48 µM.

As for `CCCCc1nnc(SCc2ccccc2CO)n1Cc1ccc(-c2ccccc2-c2nn[nH]n2)cc1`, the concentration for half-maximal inhibition (IC50) is 0.036 µM.

The compound `CCCCc1nnc(SCc2ccccc2C(=O)OC)n1Cc1ccc(-c2ccccc2-c2nnn[nH]2)cc1` came in with an IC50 of 0.09 µM.

Consider `CCCCc1nnc(SCC2CCCCC2)n1Cc1ccc(-c2ccccc2-c2nn[nH]n2)cc1`, for which the 50% inhibitory concentration (IC50) was found to be 0.036 µM.

The compound `CCCCc1nnc(SCc2cccc(C)c2)n1Cc1ccc(NC(=O)c2ccccc2C(=O)O)cc1` gave a half-inhibitory concentration (IC50) of 0.032 µM.

Consider `CCCCc1nnc(SCC(=O)c2ccccc2)n1Cc1ccc(NC(=O)c2ccccc2C(=O)O)cc1`, for which the concentration for half-maximal inhibition (IC50) turned out to be 0.19 µM.

The compound `CCCCc1nnc(SCC(=O)NC)n1Cc1ccc(NC(=O)c2ccccc2C(=O)O)cc1` showed a half-inhibitory concentration (IC50) of 0.72 µM.

`CCCCc1nnc(SC(C(=O)O)c2ccccc2)n1Cc1ccc(NC(=O)c2ccccc2C(=O)O)cc1` (configuration not stated) came in with a 50% inhibitory concentration (IC50) of 0.02 µM.

Turning to `CCCCc1nn2cc(C)nc2n1Cc1ccc(-c2ccccc2-c2nnn[nH]2)cc1`, the 50% inhibitory concentration (IC50) came to 0.055 µM.

Compound `CCCCc1nnc(NCc2ccc(OC)cc2)n1Cc1ccc(-c2ccccc2-c2nnn[nH]2)cc1` returned an IC50 of 0.78 µM.

The compound `CCCCc1nnc(NCc2ccc(Cl)cc2)n1Cc1ccc(-c2ccccc2-c2nn[nH]n2)cc1` gave a 50% inhibitory concentration (IC50) of 0.14 µM.

Consider `CCCCc1nc(Cl)c(CO)n1Cc1ccc(-c2ccccc2C(=O)O)cc1`, for which the IC50 is 0.23 µM.

As for `CCCCc1nnc(-c2ccccc2)n1Cc1ccc(NC(=O)c2ccccc2C(=O)O)cc1`, the half-inhibitory concentration (IC50) came to 0.93 µM.

In the case of `CCCCc1nnc([S+]([O-])Cc2ccccc2C(=O)O)n1Cc1ccc(-c2ccccc2-c2nnn[nH]2)cc1` (configuration not stated), the half-inhibitory concentration (IC50) is 0.01 µM.

On to `CCCCc1nnc(SCc2ccc(C(=O)O)cc2)n1Cc1ccc(-c2ccccc2-c2nnn[nH]2)cc1`, for which the IC50 came out at 0.024 µM.

`CCCCc1nnc(C(=O)NCc2ccccc2)n1Cc1ccc(-c2ccccc2-c2nnn[nH]2)cc1` yielded an IC50 of 0.057 µM.

Compound `CCCCc1nn2c(C)c(-c3ccccc3)nc2n1Cc1ccc(-c2ccccc2-c2nnn[nH]2)cc1` yielded a 50% inhibitory concentration (IC50) of 0.013 µM.

Consider `CCCCc1nnc(SC)n1Cc1ccc(-c2ccccc2-c2nnn[nH]2)cc1`, for which the IC50 was 0.31 µM.

For `CCCCc1nnc(SCCc2ccccc2)n1Cc1ccc(NC(=O)c2ccccc2C(=O)O)cc1`, the IC50 worked out at 0.07 µM.

Turning to `CCCCc1nnc(SCc2ccccc2Cl)n1Cc1ccc(-c2ccccc2-c2nnn[nH]2)cc1`, the IC50 turned out to be 0.11 µM.

As to `CCCCc1nnc(SCc2ccccc2Cl)n1Cc1ccc(NC(=O)c2ccccc2C(=O)O)cc1`, the IC50 was found to be 0.03 µM.
